# In publication PMC7423752 (Acta biomaterialia, 2020):
# What was measured:
# PSMA [1] = details: cited from earlier work
# PSMA [2] = details: read-out: Kd to PSMA; cited from earlier work
# [3] = system: PSMA-positive prostate cancer C4–2 cells; assay: Cellular uptake of the micelle in cell monolayers; format: cell-based; details: 0.5 and 1 h incubation
# Method in brief: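 C4–2 cells seeded at 2×10^5 per well 24 h ahead. They were exposed at 37°C for 0.5 and 1 h to micelles with or without the PSMA ligand, or to free test compound. Cells were then PBS-washed and RIPA-lysed. Part of the lysate went to BCA protein assay; the rest was treated with 4N NaOH (RT, 1 h), neutralised with phosphate buffer and DCM-extracted. Uptake was normalised to total protein; mean ± SD, n = 3.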
# [4] = cited from earlier work
SMILES,IC50 (PSMA [1]; read-out: IC50 towards PSMA) [nM],Ki (PSMA [1]; read-out: Ki towards PSMA) [nM],Kd (PSMA [2]) [nM],"cellular uptake, rank among groups [3]",water solubility [4]
"O=C(O)CCC(NC(=O)NC(CCC(=O)O)C(=O)O)C(=O)O (centres unmarked) [DUPA, 2-[3-(1,3-dicarboxypropyl)ureido]pentanedioic acid]",47,8,14,,
"CO[C@H]1C(=O)[C@]2(C)[C@@H](OC)C[C@H]3OC[C@@]3(OC(C)=O)[C@H]2[C@H](OC(=O)c2ccccc2)[C@]2(O)C[C@H](OC(=O)[C@H](O)[C@@H](NC(=O)OC(C)(C)C)c3ccccc3)C(C)=C1C2(C)C [cabazitaxel, Cabazitaxel]",,,,lowest uptake,very low
